Experimental data as given in PMC5331736 (Drug testing and analysis, 2014).

What was measured:
SERT = SERT (Rattus norvegicus, UniProt P31652); test: Uptake blocking at SERT; format: biochemical; details: subsequent experiments, data not shown
[1] = molecular target: dopamine transporters (DAT) (Rattus norvegicus, UniProt P23977); test: Release assay at DAT, [3H]MPP+ preloaded rat brain synaptosomes; format: biochemical; details: (EC50 at DAT)^−1/(EC50 at SERT)^−1; higher value indicates greater DAT selectivity
In short: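 Male Sprague-Dawley rat (250–300 g) brain synaptosomes. DAT substrate was 9 nM [3H]MPP+ and SERT substrate 5 nM [3H]5-HT. Buffers held 1 μM reserpine, with unlabelled blockers of competing transporters. Synaptosomes were preloaded for 1 h in Krebs-phosphate buffer, then added to test compound. Filtration stopped release, and retained radioactivity was counted. The ratio comes from dose-response EC50s; N = 3–4, triplicate.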

5-HT transporters (SERT) = 5-HT transporters (SERT) (Rattus norvegicus, UniProt P31652); test: Release assay at SERT, [3H]5-HT preloaded rat brain synaptosomes; format: biochemical; details: for releasing efficacy at SERT (in words): rat brain tissue
In short: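 Synaptosomes came from male Sprague-Dawley rat (250–300 g) brains after CO2 euthanasia. They were preloaded to steady state (1 h) with 5 nM [3H]5-HT in Krebs-phosphate buffer containing 1 μM reserpine, plus unlabelled blockers for the other transporters. Preloaded synaptosomes were added to test compound dilutions, and release was stopped by vacuum filtration. Retained radioactivity was measured by scintillation counting. Dose-response; mean ± SD, N = 3–4, triplicate.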

[2] = cis to trans isomerization in solution; format: physicochemical; details: acetonitrile only

dopamine transporters (DAT), sequence (P23977 whole entry): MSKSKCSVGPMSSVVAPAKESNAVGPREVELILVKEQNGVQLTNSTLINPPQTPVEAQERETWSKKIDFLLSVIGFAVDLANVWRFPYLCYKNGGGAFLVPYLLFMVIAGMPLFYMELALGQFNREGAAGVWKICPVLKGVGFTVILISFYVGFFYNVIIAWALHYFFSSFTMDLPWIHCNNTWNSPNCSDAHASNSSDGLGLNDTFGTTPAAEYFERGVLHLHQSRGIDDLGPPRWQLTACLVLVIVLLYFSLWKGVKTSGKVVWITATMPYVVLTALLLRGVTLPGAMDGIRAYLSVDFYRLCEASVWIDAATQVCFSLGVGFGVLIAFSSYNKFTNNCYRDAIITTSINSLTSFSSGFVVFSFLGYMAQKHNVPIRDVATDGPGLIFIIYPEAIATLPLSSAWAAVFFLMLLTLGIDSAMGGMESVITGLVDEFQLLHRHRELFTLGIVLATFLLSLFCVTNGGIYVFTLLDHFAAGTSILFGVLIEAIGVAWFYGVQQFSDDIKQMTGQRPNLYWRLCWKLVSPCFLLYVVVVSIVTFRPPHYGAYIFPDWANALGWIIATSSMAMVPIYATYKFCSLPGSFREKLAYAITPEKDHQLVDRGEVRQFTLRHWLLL
5-HT transporters (SERT), sequence (P31652 whole entry): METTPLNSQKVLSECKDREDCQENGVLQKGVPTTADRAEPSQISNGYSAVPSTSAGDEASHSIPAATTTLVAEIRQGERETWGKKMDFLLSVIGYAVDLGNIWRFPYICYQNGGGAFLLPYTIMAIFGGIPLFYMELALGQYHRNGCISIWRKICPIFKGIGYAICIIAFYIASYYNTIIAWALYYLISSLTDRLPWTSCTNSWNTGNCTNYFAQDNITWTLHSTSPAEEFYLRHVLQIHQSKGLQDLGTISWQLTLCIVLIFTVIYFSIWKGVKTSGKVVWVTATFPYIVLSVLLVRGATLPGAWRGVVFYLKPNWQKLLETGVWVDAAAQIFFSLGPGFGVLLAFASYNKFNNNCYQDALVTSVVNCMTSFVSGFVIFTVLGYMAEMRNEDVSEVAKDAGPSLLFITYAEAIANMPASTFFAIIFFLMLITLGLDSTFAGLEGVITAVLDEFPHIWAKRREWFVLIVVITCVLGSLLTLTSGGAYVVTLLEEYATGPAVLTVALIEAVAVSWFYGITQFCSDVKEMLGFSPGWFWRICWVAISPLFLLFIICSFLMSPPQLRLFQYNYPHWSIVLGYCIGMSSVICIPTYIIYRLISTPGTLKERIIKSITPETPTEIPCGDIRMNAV
SERT, sequence (P31652 whole entry): as above

| Structure (SMILES) | uptake blocker efficacy at SERT (SERT) | DAT/SERT ratio [1] | maximal release at SERT (5-HT transporters (SERT); efficacy, % of maximal release) [%] | releasing efficacy at SERT (in words) (5-HT transporters (SERT)) | cis to trans isomerization [2] |
| --- | --- | --- | --- | --- | --- |
| Cc1ccc([C@@H]2OC(N)=N[C@H]2C)cc1 (relative stereo) [Trans-DMAR, trans-4,4′-dimethylaminorex] | fully efficacious as an uptake blocker | 2.5 | 75 | partial releasing activity |  |
| C[C@@H]1N=C(N)O[C@@H]1c1ccc2c(c1)OCO2 (racemic) [Cis-MDMAR, (±)-cis-3′,4′-Methylenedioxy-4-methylaminorex] |  | 4.3 |  | fully efficacious releasing agents | Isomerization did not occur |
| C[C@@H]1N=C(N)O[C@H]1c1ccc2c(c1)OCO2 (racemic) [Trans-MDMAR, (±)-trans-3′,4′-Methylenedioxy-4-methylaminorex] |  | 2.0 |  | fully efficacious releasing agents |  |
| Cc1ccc([C@H]2OC(N)=N[C@H]2C)cc1 (relative stereo) [Cis-DMAR, cis-4,4′-dimethylaminorex] |  | 1.6 |  | fully efficacious releasing agents |  |
| CNC(C)Cc1ccc2c(c1)OCO2 (single isomer, unassigned; (+)) [(+)-MDMA, (+)-3,4-methylenedioxymethamphetamine] |  | 0.6 |  |  |  |
